# Measurements as given in ChEMBL document CHEMBL2176909, “Kaurenoic acid from Sphagneticola trilobata Inhibits Inflammatory Pain: effect on cytokine production and activation of the NO-cyclic GMP-protein kinase G-ATP-sensitive potassium channel signaling pathway” (J Nat Prod, 2012).
# Calls of active or inactive are those of the source.
# What was measured:
# Mus musculus [1] = assay: Antihyperalgesic activity against thermal hyperalgesia in Swiss mouse assessed as increase in thermal nociceptive threshold at 10 mg/kg, po after 1.5 to 5.5 hrs by hot plate test; type: functional, organism-based; set-up: dose 10 mg/kg
# Summary of the method: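 Male Swiss mice (25–30 g), 10 mg/kg po. Hot plate at 55 °C inside a glass cylinder. Two baseline latencies taken ≥10 min apart, then latency read at 1.5, 3.5 and 5.5 h after dosing. Endpoint is jumping or paw licking, with a 30 s cutoff.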
# Mus musculus [2] = assay: Antihyperalgesic activity in carrageenan-induced mechanical hyperalgesia Swiss mouse model assessed as paw withdrawal latency at 3 mg/kg, po administered 30 mins prior to challenge measured after 1 to 3 hrs post stimulus by electronic pressure-meter test; type: functional, organism-based; set-up: dose 3 mg/kg
# Summary of the method: (§1)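 Male Swiss mice dosed po (1–10 mg/kg, 2% DMSO in saline) 30 min before intraplantar carrageenin (100 μg/paw). Control indomethacin 5 mg/kg ip given 40 min before. Electronic pressure-meter readings at 1, 3 and 5 h, mean of three. Δ withdrawal threshold (g) is the post-stimulus reading minus zero-time. n = 5.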
# Mus musculus [3] = assay: Antihyperalgesic activity in po dosed carrageenan-induced mechanical hyperalgesia Swiss mouse model assessed as paw withdrawal latency administered 30 mins prior to challenge by electronic pressure-meter test; type: functional, organism-based; summary of the method: as §1
# Mus musculus [4] = assay: Gastrointestinal toxicity in Swiss mouse assessed as increase in stomach MPO activity at 10 mg/kg, po for 7 days measured over 7 days relative to vehicle-treated control; type: organism-based; set-up: dose 10 mg/kg, route oral; settings: in vivo, 168 h
# Summary of the method: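 Mice dosed po daily for 7 days: vehicle (2% DMSO/saline or Tris/HCl pH 8.0), 10 mg/kg, or indomethacin 2.5 mg/kg. Stomach is homogenized in 50 mM phosphate buffer pH 6.0 with 0.5% HTAB. Supernatant is reacted with o-dianisidine/H2O2 and read at 450 nm. Results expressed as neutrophils ×10^4/mg tissue from a neutrophil standard curve. n = 8.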
# Mus musculus [5] = assay: Antiinflammatory activity in Swiss mouse model assessed as inhibition of carrageenan-induced TNFalpha production in cutaneous plantar tissue at 10 mg/kg, po administered 30 mins prior to challenge measured 3 hrs post challenge by ELISA; type: functional, organism-based; set-up: dose 10 mg/kg
# Summary of the method: (§2)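 Swiss mice given 10 mg/kg po 30 min before intraplantar carrageenin (100 μg/paw). At 3 h, plantar skin is removed under terminal anesthesia and homogenized in buffer with protease inhibitors. IL-1β and TNF-α measured by ELISA, as pg/paw. Saline-injected paws serve as controls. n = 5.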
# Mus musculus [6] = assay: Hepatotoxicity in Swiss mouse assessed as change in plasma ALT level at 10 mg/kg, po for 7 days measured over 7 days relative to vehicle-treated control; type: toxicity, organism-based; set-up: dose 10 mg/kg, route oral; settings: in vivo, 168 h
# Summary of the method: (§3)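 Mice dosed po daily for 7 days: vehicle (2% DMSO/saline or Tris/HCl pH 8.0), 10 mg/kg, or indomethacin 2.5 mg/kg. Heparinized blood is drawn under terminal anesthesia, and plasma AST and ALT are measured with a diagnostic kit. n = 8.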
# Mus musculus [7] = assay: Toxicity in Swiss mouse assessed as sedative effect at 10 mg/kg, po after 1.5 to 5.5 hrs by roto-rod test; type: organism-based; set-up: dose 10 mg/kg, route oral; settings: in vivo
# Summary of the method: (§4)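 Rota-rod turning at 22 rpm. Mice are pre-selected 24 h earlier by staying on for two 120 s periods. Dosing is vehicle (20% Tween 80/saline) or 10 mg/kg po, with testing at 1.5, 3.5 and 5.5 h and a 120 s cutoff. n = 6.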
# Mus musculus [8] = assay: Antiinflammatory activity in complete Freund's adjuvant-induced Swiss mouse pain model assessed as inhibition of paw flinching at 10 mg/kg, po administered 30 mins prior to challenge; type: functional, organism-based; set-up: dose 10 mg/kg
# Summary of the method: (§5)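 10 mg/kg po (or vehicle) given 30 min before intraplantar CFA (10 μL/paw) in Swiss mice. Paw flinches and licking time counted over 30 min as cumulative totals. n = 6.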
# Mus musculus [9] = assay: Antinociceptive activity against formalin-induced pain in Swiss mouse assessed as inhibition of paw licking at 10 mg/kg, po administered 30 mins prior to formalin challenge; type: functional, organism-based; set-up: dose 10 mg/kg
# Summary of the method: (§6)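 Swiss mice dosed 10 mg/kg po 30 min before intraplantar formalin (25 μL of 1.5% in saline). Flinches and licking time counted over 0–30 min in 5-min bins and reported as 0–15 and 15–30 min phases. n = 6.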
# Mus musculus [10] = assay: Antinociceptive activity against formalin-induced pain in Swiss mouse assessed as inhibition of paw flinching at 10 mg/kg, po administered 30 mins prior to formalin challenge; type: functional, organism-based; set-up: dose 10 mg/kg; summary of the method: as §6
# Mus musculus [11] = assay: Antiinflammatory activity in complete Freund's adjuvant-induced Swiss mouse pain model assessed as inhibition of paw licking at 10 mg/kg, po administered 30 mins prior to challenge; type: functional, organism-based; set-up: dose 10 mg/kg; summary of the method: as §5
# Mus musculus [12] = assay: Antihyperalgesic activity in carrageenan-induced mechanical hyperalgesia Swiss mouse model assessed as paw withdrawal latency at 10 mg/kg, po administered 30 mins prior to challenge measured after 1 to 5 hrs post challenge by electronic pressure-meter test; type: functional, organism-based; set-up: dose 10 mg/kg; summary of the method: as §1
# Mus musculus [13] = assay: Antihyperalgesic activity in PGE2-induced mechanical hyperalgesia Swiss mouse model assessed as paw withdrawal latency at 10 mg/kg, po administered 30 mins prior to challenge measured at 3 hrs post compound treatment by electronic pressure-meter test; type: functional, organism-based; set-up: dose 10 mg/kg
# Summary of the method: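 Male Swiss mice given 10 mg/kg po (vehicle 2% DMSO in saline) 30 min before intraplantar PGE2 (100 ng/paw). Electronic pressure-meter test 3 h after stimulus, each value the mean of three readings. Result is Δ withdrawal threshold (g), zero-time mean subtracted. n = 5.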
# Mus musculus [14] = assay: Antihyperalgesic activity in carrageenan-induced mechanical hyperalgesia Swiss mouse model assessed as paw withdrawal latency at 10 mg/kg, po administered 30 mins prior to challenge measured after 1 to 5 hrs post challenge by electronic pressure-meter test in presence of 90 mg/kg L-NAME; type: functional, organism-based
# Summary of the method: (§7)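 Swiss mice given L-NAME (10–90 mg/kg ip) 60 min before 10 mg/kg po. Intraplantar carrageenin (100 μg/paw) 30 min later. Mechanical threshold by electronic pressure-meter at 5 h, reported as Δ withdrawal threshold (g). n = 5.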
# Mus musculus [15] = assay: Antiinflammatory activity in Swiss mouse model assessed as inhibition of carrageenan-induced IL-1beta production in cutaneous plantar tissue at 10 mg/kg, po administered 30 mins prior to challenge measured 3 hrs post challenge by ELISA; type: functional, organism-based; set-up: dose 10 mg/kg; summary of the method: as §2
# Mus musculus [16] = assay: Antihyperalgesic activity in carrageenan-induced mechanical hyperalgesia Swiss mouse model assessed as paw withdrawal latency at 1 mg/kg, po administered 30 mins prior to challenge by electronic pressure-meter test; type: functional, organism-based; set-up: dose 1 mg/kg; summary of the method: as §1
# Mus musculus [17] = assay: Toxicity in Swiss mouse assessed as effect on muscle-relaxing effect at 10 mg/kg, po after 1.5 to 5.5 hrs by roto-rod test; type: organism-based; set-up: dose 10 mg/kg, route oral; settings: in vivo; summary of the method: as §4
# Mus musculus [18] = assay: Hepatotoxicity in Swiss mouse assessed as change in plasma AST level at 10 mg/kg, po for 7 days measured over 7 days relative to vehicle-treated control; type: toxicity, organism-based; set-up: dose 10 mg/kg, route oral; settings: in vivo, 168 h; summary of the method: as §3
# Mus musculus [19] = assay: Antinociceptive activity in Swiss mouse assessed as inhibition of acetic acid-induced writhing at 3 to 30 mg/kg, ip administered 30 mins prior to acetic acid challenge; type: functional, organism-based
# Summary of the method: (§8)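 Mice dosed ip or po (3–30 mg/kg, 2% DMSO in saline) 30 min before ip acetic acid (0.8% v/v, 10 mL/kg). Indomethacin 5 mg/kg ip given 40 min before. Cumulative writhing score over 20 min. n = 6.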
# Mus musculus [20] = assay: Antihyperalgesic activity in complete Freund's adjuvant-induced Swiss mouse pain model assessed as paw withdrawal latency at 10 mg/kg, po starting 1 hr post challenge for 7 days measured on day 1 post challenge by electronic pressure-meter test; type: functional, organism-based; set-up: dose 10 mg/kg
# Summary of the method: (§9)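 Male Swiss mice injected intraplantar with CFA (10 μL/paw). Dosing is daily from 1 h after CFA for 7 days, either 10 mg/kg po or indomethacin 5 mg/kg ip. Electronic pressure-meter Δ withdrawal threshold (g) measured every 24 h. n = 6.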
# Mus musculus [21] = assay: Antinociceptive activity in po dosed Swiss mouse assessed as inhibition of acetic acid-induced writhing administered 30 mins prior to acetic acid challenge; type: functional, organism-based; summary of the method: as §8
# Mus musculus [22] = assay: Antihyperalgesic activity in carrageenan-induced mechanical hyperalgesia Swiss mouse model assessed as paw withdrawal latency at 10 mg/kg, po administered 30 mins prior to challenge measured after 1 to 5 hrs post stimulus by electronic pressure-meter test; type: functional, organism-based; set-up: dose 10 mg/kg; summary of the method: as §1
# Mus musculus [23] = assay: Antihyperalgesic activity in carrageenan-induced mechanical hyperalgesia Swiss mouse model assessed as paw withdrawal latency at 10 mg/kg, po administered 30 mins prior to challenge measured after 1 to 5 hrs post challenge by electronic pressure-meter test in presence of soluble […] inhibitor ODQ; type: functional, organism-based; set-up: dose 10 mg/kg
# Summary of the method: (§10)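 Pretreatment ip: ODQ 0.3 mg/kg in 2% DMSO/saline at 30 min, KT5823 0.5 μg/mouse in 2% DMSO/saline at 5 min, or glybenclamide 0.3 mg/kg in 5% Tween 80/saline at 45 min. Each is followed by 10 mg/kg po, then intraplantar carrageenin (100 μg/paw) 30 min later. Pressure-meter Δ threshold (g) at 1, 3 and 5 h. n = 5.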
# Mus musculus [24] = assay: Antihyperalgesic activity in carrageenan-induced mechanical hyperalgesia Swiss mouse model assessed as paw withdrawal latency at 10 mg/kg, po administered 30 mins prior to challenge measured after 1 to 5 hrs post challenge by electronic pressure-meter test in presence of 10 mg/kg L-NAME; type: functional, organism-based; summary of the method: as §7
# Mus musculus [25] = assay: Antihyperalgesic activity in carrageenan-induced mechanical hyperalgesia Swiss mouse model assessed as paw withdrawal latency at 10 mg/kg, po administered 30 mins prior to challenge measured after 1 to 5 hrs post challenge by electronic pressure-meter test in presence of PKG inhibitor KT5823; type: functional, organism-based; set-up: dose 10 mg/kg; summary of the method: as §10
# Mus musculus [26] = assay: Antihyperalgesic activity in carrageenan-induced mechanical hyperalgesia Swiss mouse model assessed as paw withdrawal latency at 10 mg/kg, po administered 30 mins prior to challenge measured after 1 to 5 hrs post challenge by electronic pressure-meter test in presence of glibenclamide; type: functional, organism-based; set-up: dose 10 mg/kg; summary of the method: as §10
# Mus musculus [27] = assay: Antihyperalgesic activity in carrageenan-induced mechanical hyperalgesia Swiss mouse model assessed as paw withdrawal latency at 10 mg/kg, po administered 30 mins prior to challenge measured after 1 to 5 hrs post challenge by electronic pressure-meter test in presence of 30 mg/kg L-NAME; type: functional, organism-based; summary of the method: as §7
# Mus musculus [28] = assay: Antihyperalgesic activity in complete Freund's adjuvant-induced Swiss mouse pain model assessed as paw withdrawal latency at 10 mg/kg, po starting 1 hr post challenge for 7 days measured after 2 to 7 days by electronic pressure-meter test; type: functional, organism-based; set-up: dose 10 mg/kg; summary of the method: as §9
# Mus musculus [29] = assay: Antinociceptive activity in Swiss mouse assessed as inhibition of PBQ-induced writhing at 10 mg/kg, po administered 30 mins prior to PBQ challenge; type: functional, organism-based; set-up: dose 10 mg/kg
# Summary of the method: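 Swiss mice dosed po (10 mg/kg) 30 min before ip PBQ (1890 μg/kg in 2% DMSO/saline). Indomethacin 5 mg/kg ip given 40 min before. Cumulative writhing score over 20 min. n = 6.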
smiles,measurement,setting,value
C=C1C[C@@]23CC[C@H]4[C@@](C)(CCC[C@@]4(C)C(=O)O)[C@@H]2CC[C@@H]1C3 [KAURENOIC ACID],Activity,Mus musculus [1],inactive
same,Activity,Mus musculus [2],Active
same,Activity,Mus musculus [3],Dose-dependent effect
same,Activity,Mus musculus [4],Non-toxic
same,inhibition,Mus musculus [5],Active
same,Activity,Mus musculus [6],Non-toxic
same,Activity,Mus musculus [7],Non-toxic
same,inhibition,Mus musculus [8],Active
same,inhibition,Mus musculus [9],Active
same,inhibition,Mus musculus [10],Active
same,inhibition,Mus musculus [11],Active
same,Activity,Mus musculus [12],Active
same,Activity,Mus musculus [13],Active
same,Activity,Mus musculus [14],inactive
same,inhibition,Mus musculus [15],Active
same,Activity,Mus musculus [16],inactive
same,Activity,Mus musculus [17],Non-toxic
same,Activity,Mus musculus [18],Non-toxic
same,inhibition,Mus musculus [19],Active
same,Activity,Mus musculus [20],inactive
same,inhibition,Mus musculus [21],Dose-dependent effect
same,Activity,Mus musculus [22],Active
same,Activity,Mus musculus [23],inactive
same,Activity,Mus musculus [24],Active
same,Activity,Mus musculus [25],inactive
same,Activity,Mus musculus [26],inactive
same,Activity,Mus musculus [27],inactive
same,Activity,Mus musculus [28],Active
same,inhibition,Mus musculus [29],Active
